# From ChEMBL document CHEMBL2176942 (J Med Chem, 2012)
# Columns and labels:
# [1] = Cmax in rat at 10 mg/kg, po; format: ADME, organism-based; set-up: dose 10 mg/kg, route oral; conditions: in vivo
# Procedure, shortened: (§1)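 Rats starved overnight, then given 10 mg/kg po as a suspension in 0.3% Tween-80 and 0.5% Methocel, or 2 mg/kg iv in 70% PEG400. Plasma was solid-phase extracted and assayed by HPLC-UV (LOQ 6 ng/mL, calibration in blank plasma). Parameters were derived by noncompartmental analysis.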
# [2] = Permeability across human Caco2 cells at pH 7.4; format: ADME, cell-based; conditions: Caco-2, pH 7.4, read-out: permeability
# Procedure, shortened: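 Caco-2 permeability run without BSA, with both chambers at pH 7.4; values are the average of at least two determinations.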
# [3] = AUC in rat at 10 mg/kg, po; format: ADME, organism-based; set-up: dose 10 mg/kg, route oral; conditions: plasma; procedure, shortened: as §1
# in vitro [4] = conditions: human
# [5] = Mean residence time in rat at 10 mg/kg, po; format: ADME, organism-based; set-up: dose 10 mg/kg, route oral; conditions: in vivo; procedure, shortened: as §1
# in vitro [6] = conditions: rat
# [7] = Half life in dog at 2 mg/kg, iv; format: ADME, organism-based, Canis lupus familiaris; set-up: dose 2 mg/kg, route intravenous; conditions: in vivo
# Procedure, shortened: (§2)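 Dogs starved overnight, then dosed 2 mg/kg iv in 70% PEG400 or 10 mg/kg orally as a suspension in 0.3% Tween-80/0.5% Methocel. Plasma was extracted by solid phase and quantified by HPLC with UV diode-array detection (LOQ 6 ng/mL). Parameters came from noncompartmental analysis.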
# [8] = Oral bioavailability in dog; format: ADME, organism-based, Canis lupus familiaris; conditions: in vivo; procedure, shortened: as §2
# [9] = Clearance in dog at 2 mg/kg, iv; format: ADME, organism-based, Canis lupus familiaris; set-up: dose 2 mg/kg, route intravenous; conditions: in vivo
# [10] = Cmax in dog at 10 mg/kg, po; format: ADME, organism-based, Canis lupus familiaris; set-up: dose 10 mg/kg, route oral; conditions: in vivo
# [11] = AUC in dog at 10 mg/kg, po; format: ADME, organism-based, Canis lupus familiaris; set-up: dose 10 mg/kg, route oral; conditions: plasma
# Procedure, shortened: (§3)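 Fasted overnight, then dosed orally at 10 mg/kg as a suspension in 0.3% Tween-80 and 0.5% Methocel. Blood kept on ice and centrifuged at 4 °C; plasma stored at about −20 °C. Solid-phase extraction, then HPLC with UV diode-array detection (200–400 nm) quantified by peak height against blank-plasma standards (LOQ 6 ng/mL). AUC from noncompartmental analysis.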
# [12] = Volume of distribution at steady state in dog at 2 mg/kg, iv; format: ADME, organism-based, Canis lupus familiaris; set-up: dose 2 mg/kg, route intravenous; conditions: in vivo, read-out: Vdss; procedure, shortened: as §2
# [13] = Half life in rat at 2 mg/kg, iv; format: ADME, organism-based; set-up: dose 2 mg/kg, route intravenous; conditions: in vivo; procedure, shortened: as §1
# [14] = Oral bioavailability in rat; format: ADME, organism-based; conditions: in vivo; procedure, shortened: as §1
# [15] = Volume of distribution at steady state in rat at 2 mg/kg, iv; format: ADME, organism-based; set-up: dose 2 mg/kg, route intravenous; conditions: in vivo, read-out: Vdss; procedure, shortened: as §1
# [16] = Mean residence time in dog at 10 mg/kg, po; format: ADME, organism-based, Canis lupus familiaris; set-up: dose 10 mg/kg, route oral; conditions: in vivo; procedure, shortened: as §2
# [17] = Clearance in rat at 2 mg/kg, iv; format: ADME, organism-based; set-up: dose 2 mg/kg, route intravenous; conditions: in vivo
# Liver microsomes [18] = experiment: Drug metabolism in human liver microsomes assessed as formation of metabolite 3-(4-(2-(3-(3-hydroxycyclohexyl)-1-methyl-2-(pyridin-2-yl)-1H-indole-6-carboxamido)-2-methylpropanamido)phenyl)acrylic acid incubated for 30 mins by HPLC/MS method; format: ADME, Microsome; conditions: 0.5 h
# Liver microsomes [19] = experiment: Drug metabolism in rat liver microsomes assessed as formation of metabolite 3-(4-(2-(3-(3-hydroxycyclohexyl)-1-methyl-2-(pyridin-2-yl)-1H-indole-6-carboxamido)-2-methylpropanamido)phenyl)acrylic acid incubated for 30 mins by HPLC/MS method; format: ADME, Microsome; conditions: 0.5 h
# [20] = Cmax in rhesus monkey at 10 mg/kg, po; format: ADME, organism-based, Macaca mulatta; set-up: dose 10 mg/kg, route oral; conditions: in vivo
# Procedure, shortened: (§4)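 Rhesus monkeys fasted overnight, then dosed iv at 2 mg/kg in 70% PEG400 or orally at 10 mg/kg as a suspension in 0.3% Tween-80 and 0.5% Methocel. Plasma was kept frozen at about −20 °C, extracted by solid-phase extraction and assayed by HPLC-UV against blank-plasma standards (LOQ 6 ng/mL). Parameters came from noncompartmental analysis.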
# [21] = Mean residence time in rhesus monkey at 10 mg/kg, po; format: ADME, organism-based, Macaca mulatta; set-up: dose 10 mg/kg, route oral; conditions: in vivo; procedure, shortened: as §4
# [22] = AUC in rhesus monkey at 10 mg/kg, po; format: ADME, organism-based, Macaca mulatta; set-up: dose 10 mg/kg, route oral; conditions: plasma; procedure, shortened: as §3
# [23] = Half life in rhesus monkey at 2 mg/kg, iv; format: ADME, organism-based, Macaca mulatta; set-up: dose 2 mg/kg, route intravenous; conditions: in vivo; procedure, shortened: as §4
# [24] = Volume of distribution at steady state in rhesus monkey at 2 mg/kg, iv; format: ADME, organism-based, Macaca mulatta; set-up: dose 2 mg/kg, route intravenous; conditions: in vivo, read-out: Vdss; procedure, shortened: as §4
# [25] = Oral bioavailability rhesus monkey; format: ADME, organism-based, Macaca mulatta; conditions: in vivo; procedure, shortened: as §4
smiles,measurement,setting,value
Cn1c(-c2cccc(N)n2)c(C2CCCC2)c2ccc(C(=O)NC3(C(=O)Nc4ccc(/C=C/C(=O)O)cc4)CCC3)cc21,Cmax,[1],3.7 µM
same,Papp,[2],1.8 ×10⁻⁶ cm/s
same,AUC,[3],8.4 µM·h
same,half-life,in vitro [4]; liver microsomes,> 300 min
same,MRT,[5],3.4 h
same,half-life,in vitro [6]; liver microsomes,62 min
Cn1c(-c2cnccn2)c(C2CCCC2)c2ccc(C(=O)NC3(C(=O)Nc4ccc(/C=C/C(=O)O)cc4)CCC3)cc21,half-life,[7],96 min
same,bioavailability,[8],54%
same,Cmax,[1],7.8 µM
same,clearance,[9],4.3 mL/min/kg
same,Papp,[2],10 ×10⁻⁶ cm/s
same,Cmax,[10],10.9 µM
same,AUC,[11],37.4 µM·h
same,AUC,[3],17.7 µM·h
same,Vd,[12],0.75 L/kg
same,half-life,in vitro [4]; liver microsomes,96 min
same,half-life,[13],132 min
same,bioavailability,[14],41%
same,Vd,[15],0.58 L/kg
same,MRT,[16],3.9 h
same,clearance,[17],6.8 mL/min/kg
same,MRT,[5],2.4 h
same,half-life,in vitro [6]; liver microsomes,56 min
Cn1c(-c2ccoc2)c(C2CCCC2)c2ccc(C(=O)NC3(C(=O)Nc4ccc(/C=C/C(=O)O)cc4)CCC3)cc21,Papp,[2],7.5 ×10⁻⁶ cm/s
same,half-life,in vitro [4]; microsomes,162 min
Cn1c(-c2ccccn2)c(C2CCCC2)c2ccc(C(=O)NC3(C(=O)Nc4ccc(/C=C/C(=O)O)cc4)CCCC3)cc21,Papp,[2],12.6 ×10⁻⁶ cm/s
same,half-life,in vitro [4]; microsomes,96 min
same,half-life,in vitro [6]; microsomes,19 min
Cn1c(-c2ccccn2)c(C2CCCCC2)c2ccc(C(=O)NC(C)(C)C(=O)Nc3ccc(/C=C/C(=O)O)cc3)cc21,Drug metabolism,Liver microsomes [18],Active
same,Drug metabolism,Liver microsomes [19],Active
Cn1c(-c2ccncc2)c(C2CCCC2)c2ccc(C(=O)NC3(C(=O)Nc4ccc(/C=C/C(=O)O)cc4)CCCC3)cc21,Papp,[2],0.8 ×10⁻⁶ cm/s
same,half-life,in vitro [4]; liver microsomes,107 min
Cc1ccc(-c2c(C3CCCC3)c3ccc(C(=O)NC4(C(=O)Nc5ccc(/C=C/C(=O)O)cc5)CCC4)cc3n2C)nc1,Papp,[2],6.9 ×10⁻⁶ cm/s
same,half-life,in vitro [4]; microsomes,53 min
same,half-life,in vitro [6]; microsomes,24 min
Cn1c(-c2ccncc2)c(C2CCCC2)c2ccc(C(=O)NC3(C(=O)Nc4ccc(/C=C/C(=O)O)cc4)CCC3)cc21,Papp,[2],2.9 ×10⁻⁶ cm/s
same,half-life,in vitro [4]; liver microsomes,112 min
same,half-life,in vitro [6]; liver microsomes,69 min
Cn1c(-c2ccc(Cl)cc2)c(C2CCCC2)c2ccc(C(=O)NC3(C(=O)Nc4ccc(/C=C/C(=O)O)cc4)CCC3)cc21,half-life,in vitro [4]; liver microsomes,> 300 min
same,half-life,in vitro [6]; liver microsomes,> 300 min
COc1ccc(-c2c(C3CCCC3)c3ccc(C(=O)NC4(C(=O)Nc5ccc(/C=C/C(=O)O)cc5)CCC4)cc3n2C)cn1,Papp,[2],1.5 ×10⁻⁶ cm/s
same,half-life,in vitro [4]; liver microsomes,95 min
same,half-life,in vitro [6]; liver microsomes,61 min
Cn1c(-c2ccccn2)c(C2CCCC2)c2ccc(C(=O)NC3(C(=O)Nc4ccc(/C=C/C(=O)O)cc4)CCC3)cc21 [BILB-1941],half-life,[7],258 min
same,bioavailability,[8],64%
same,Cmax,[1],7.5 µM
same,Papp,[2],11.2 ×10⁻⁶ cm/s
same,Cmax,[20],6.4 µM
same,MRT,[21],2.9 h
same,AUC,[22],20.5 µM·h
same,AUC,[11],99 µM·h
same,AUC,[3],22.7 µM·h
same,Vd,[12],0.54 L/kg
same,half-life,in vitro [4]; microsomes,85 min
same,half-life,[13],90 min
same,bioavailability,[14],59%
same,Vd,[15],0.48 L/kg
same,MRT,[16],5.4 h
same,half-life,[23],102 min
same,Vd,[24],0.7 L/kg
same,MRT,[5],4.1 h
same,bioavailability,[25],70%
same,half-life,in vitro [6]; microsomes,31 min
Cn1c(-c2ccc(Cl)cn2)c(C2CCCC2)c2ccc(C(=O)NC(C)(C)C(=O)Nc3ccc(/C=C/C(=O)O)cc3)cc21,Papp,[2],1.8 ×10⁻⁶ cm/s
same,half-life,in vitro [4]; microsomes,236 min
Cn1c(-c2ccccn2)c(C2CCCC2)c2ccc(C(=O)NC(C)(C)C(=O)Nc3ccc(/C=C/C(=O)O)cc3)cc21,Cmax,[1],6.4 µM
same,Papp,[2],6.5 ×10⁻⁶ cm/s
same,AUC,[3],7.2 µM·h
same,half-life,[13],102 min
same,bioavailability,[14],46%
same,Vd,[15],1.3 L/kg
same,clearance,[17],18.2 mL/min/kg
same,MRT,[5],1.7 h
CN1CC[C@@](NC(=O)c2ccc3c(C4CCCC4)c(-c4cccc(N)n4)n(C)c3c2)(C(=O)Nc2ccc(/C=C/C(=O)O)cc2)C1,Cmax,[1],0.09 µM
same,Papp,[2],2.9 ×10⁻⁶ cm/s
same,half-life,in vitro [4]; microsomes,> 300 min
Cn1c(-c2ccc(F)cn2)c(C2CCCC2)c2ccc(C(=O)NC3(C(=O)Nc4ccc(/C=C/C(=O)O)cc4)CCC3)cc21,half-life,in vitro [4]; liver microsomes,167 min
Cn1c(-c2ccc(Cl)cn2)c(C2CCCC2)c2ccc(C(=O)NC3(C(=O)Nc4ccc(/C=C/C(=O)O)cc4)CCCC3)cc21,half-life,in vitro [4]; liver microsomes,> 300 min
